Data published in ChEMBL document CHEMBL1156597, “Structure-activity relationship of kahalalide F synthetic analogues” (J Med Chem, 2008).

How the values were obtained:
[1] = system: DU-145; assay: Cytotoxicity against human DU145 cells after 48 hrs by SRB assay; type: functional, cell-based; settings: Homo sapiens, DU-145, 48 h; for GI50: read-out: GI50; for CC50: read-out: LC50 (the source's name)
In short: (§1)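 Cells grown in RPMI 1640 with 10% FBS and penicillin/streptomycin at 37 °C and 5% CO₂, trypsinized, then seeded at 5 × 10³/well. After 18 h drug-free attachment, samples in DMSO/EtOH/PBS (0.5:0.5:99) were added for 48 h continuous exposure. Cells were fixed with cold TCA (1 h, 4 °C) and stained with SRB (10 min). Tris-solubilized stain read at 490 nm. Triplicate wells, mean ± SD; GI₅₀ derived.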

[2] = system: LoVo; assay: Cytotoxicity against human LoVo cells after 48 hrs by SRB assay; type: functional; settings: for CC50: read-out: LC50 (the source's name)
[3] = system: LNCaP; assay: Cytotoxicity against human LNcaP cells after 48 hrs by SRB assay; type: functional; settings: for CC50: read-out: LC50 (the source's name); in short: as §1
[4] = Cytotoxicity against human IGROV cells after 48 hrs by SRB assay; type: functional; settings: for CC50: read-out: LC50 (the source's name); in short: as §1
[5] = system: SK-BR-3; assay: Cytotoxicity against human SKBR3 cells after 48 hrs by SRB assay; type: functional; settings: SK-BR-3, 48 h; for GI50: read-out: GI50; for CC50: read-out: LC50 (the source's name); in short: as §1
[6] = system: HT-29; assay: Cytotoxicity against human HT29 cells after 48 hrs by SRB assay; type: functional, cell-based; settings: Homo sapiens, HT-29, 48 h; for CC50: read-out: LC50 (the source's name); in short: as §1
[7] = system: PANC-1; assay: Cytotoxicity against human PANC1 cells after 48 hrs by SRB assay; type: functional; settings: PANC-1, 48 h, read-out: LC50 (the source's name); in short: as §1
[8] = system: K562; assay: Cytotoxicity against human K562 cells after 48 hrs by SRB assay; type: functional; settings: K562, 48 h; for CC50: read-out: LC50 (the source's name); in short: as §1
[9] = system: SK-MEL-28; assay: Cytotoxicity against human SK-MEL-28 cells after 48 hrs by SRB assay; type: functional, cell-based; settings: Homo sapiens, SK-MEL-28, 48 h; for CC50: read-out: LC50 (the source's name); in short: as §1
[10] = system: A549; assay: Cytotoxicity against human A549 cells after 48 hrs by SRB assay; type: functional, cell-based; settings: Homo sapiens, A549, 48 h; for GI50: read-out: GI50; in short: as §1
[11] = system: LoVo; assay: Cytotoxicity against human doxorubicin resistant LoVo cells after 48 hrs by SRB assay; type: functional; settings: for CC50: read-out: LC50 (the source's name); in short: as §1
[12] = Cytotoxicity against human IGROV-ET cells after 48 hrs by SRB assay; type: functional; settings: for CC50: read-out: LC50 (the source's name); in short: as §1
[13] = system: HeLa; assay: Cytotoxicity against human HeLa cells after 48 hrs by SRB assay; type: functional; settings: for CC50: read-out: LC50 (the source's name); in short: as §1
[14] = Cytotoxicity against human HeLa-APL cells after 48 hrs by SRB assay; type: functional; in short: as §1

## C/C=C1\NC(=O)[C@H](Cc2ccccc2)NC(=O)[C@@H](C(C)C)NC(=O)[C@@H]([C@H](C)CC)NC(=O)[C@H](NC(=O)[C@H](NC(=O)[C@H](CCCN)NC(=O)[C@H]2CCCN2C(=O)[C@H](NC(=O)[C@@H](NC(=O)[C@@H](NC(=O)[C@@H](CC2CCCCC2)NC(=O)CCCC(C)C)[C@@H](C)O)C(C)C)C(C)C)[C@H](C)CC)[C@H](C)OC(=O)[C@H](C(C)C)NC1=O
[1]
  TGI: 1200 nM
  GI50: 1410 nM
  CC50: 1030 nM
[2]
  GI50: 2090 nM
  TGI: 2130 nM
  CC50: 2180 nM
[3]
  GI50: 2980 nM
  TGI: 3460 nM
  CC50: 1720 nM
[4]
  TGI: 8320 nM
  CC50: 401 nM
[4]; read-out: GI50
  GI50: 1270 nM
[5]
  TGI: 862 nM
  GI50: 789 nM
  CC50: 4990 nM
[6]
  GI50: 2010 nM
  TGI: 2310 nM
  CC50: 2650 nM
[7]
  CC50: 2440 nM
[8]
  GI50: 2100 nM
  TGI: 3070 nM
  CC50: 2340 nM
[9]
  TGI: 1470 nM
  CC50: 1230 nM
[9]; read-out: GI50
  GI50: 1730 nM
[10]
  LC50: 1770 nM
  TGI: 2180 nM
  GI50: 1970 nM
[11]
  GI50: 825 nM
  TGI: 746 nM
  CC50: 247 nM
[12]
  TGI: 1230 nM
  CC50: 373 nM
[12]; read-out: GI50
  GI50: 1090 nM
[13]
  GI50: 1300 nM
  TGI: 1090 nM
  CC50: 917 nM
[14]
  GI50: 1450 nM
  LC50 (concentration giving 50% net cell kill): 1140 nM
  TGI: 1290 nM

## C/C=C1\NC(=O)[C@H](Cc2ccccc2)NC(=O)[C@@H](C(C)C)NC(=O)[C@@H]([C@H](C)CC)NC(=O)[C@H](NC(=O)[C@H](NC(=O)[C@H](CCCN)NC(=O)[C@H]2CCCN2C(=O)[C@H](NC(=O)[C@@H](NC(=O)[C@@H](NC(=O)[C@H](NC(=O)CCCCC(C)=O)C(C)C)[C@@H](C)O)C(C)C)C(C)C)[C@H](C)CC)[C@H](C)OC(=O)[C@H](C(C)C)NC1=O
[1]
  CC50: 1670 nM
[2]
  GI50: 8590 nM
  TGI: 8100 nM
  CC50: 3900 nM
[3]
  CC50: 1390 nM
[4]
  CC50: 851 nM
[5]
  TGI: 6310 nM
  GI50: 7270 nM
  CC50: 1050 nM
[6]
  CC50: 2350 nM
[7]
  CC50: 2290 nM
[8]
  CC50: 1910 nM
[9]
  CC50: 1840 nM
[10]
  LC50: 1810 nM
[11]
  GI50: 5050 nM
  TGI: 7660 nM
  CC50: 3710 nM
[12]
  CC50: 638 nM
[13]
  CC50: 1370 nM
[14]
  LC50 (concentration giving 50% net cell kill): 1440 nM

## C/C=C1\NC(=O)[C@H](Cc2ccccc2)NC(=O)[C@@H](C(C)C)NC(=O)[C@@H]([C@H](C)CC)NC(=O)[C@H](NC(=O)[C@H](NC(=O)[C@H](CCCN)NC(=O)[C@H]2CCCN2C(=O)[C@H](NC(=O)[C@@H](NC(=O)[C@H](CCC(=O)O)NC(=O)[C@H](NC(=O)CCCC(C)C)C(C)C)C(C)C)C(C)C)[C@H](C)CC)[C@H](C)OC(=O)[C@H](C(C)C)NC1=O
[1]
  TGI: 2630 nM
  GI50: 2480 nM
  CC50: 1370 nM
[2]
  CC50: 292 nM
[3]
  GI50: 1070 nM
  TGI: 949 nM
  CC50: 838 nM
[4]
  GI50: 498 nM
  CC50: 483 nM
[4]; read-out: GI50
  GI50: 857 nM
[5]
  CC50: 356 nM
[6]
  CC50: 422 nM
[7]
  CC50: 1740 nM
[8]
  CC50: 1960 nM
[9]
  CC50: 1470 nM
[10]
  LC50: 7080 nM
  TGI: 1450 nM
  GI50: 1630 nM
[11]
  CC50: 294 nM
[12]
  GI50: 849 nM
  CC50: 639 nM
[12]; read-out: GI50
  GI50: 1130 nM
[13]
  GI50: 2550 nM
  TGI: 2500 nM
  CC50: 1100 nM
[14]
  GI50: 2060 nM
  LC50 (concentration giving 50% net cell kill): 956 nM
  TGI: 1890 nM

## C/C=C1\NC(=O)[C@H](Cc2ccccc2)NC(=O)[C@@H](C(C)C)NC(=O)[C@@H]([C@H](C)CC)NC(=O)[C@H](NC(=O)[C@H](NC(=O)[C@H](CCCN)NC(=O)[C@H]2CCCN2C(=O)[C@H](NC(=O)[C@@H](NC(=O)[C@H](CCCN)NC(=O)[C@H](NC(=O)CCCC(C)C)C(C)C)C(C)C)C(C)C)[C@H](C)CC)[C@H](C)OC(=O)[C@H](C(C)C)NC1=O
[1]
  CC50: 1400 nM
[2]
  GI50: 4940 nM
  TGI: 4180 nM
  CC50: 3330 nM
[3]
  GI50: 675 nM
  TGI: 2240 nM
  CC50: 1120 nM
[4]
  GI50: 292 nM
  CC50: 576 nM
[4]; read-out: GI50
  GI50: 4700 nM
[5]
  CC50: 296 nM
[6]
  GI50: 5900 nM
  TGI: 5140 nM
  CC50: 446 nM
[7]
  CC50: 2240 nM
[8]
  GI50: 1620 nM
  TGI: 1890 nM
  CC50: 2180 nM
[9]
  CC50: 1640 nM
[10]
  LC50: 4620 nM
[11]
  GI50: 2880 nM
  TGI: 2700 nM
  CC50: 484 nM
[12]
  CC50: 957 nM
[13]
  CC50: 951 nM
[14]
  LC50 (concentration giving 50% net cell kill): 9600 nM
